The source made the active and inactive calls. No cut-off for these calls is given here.
Experiments:
[1] = test system: Trypanosoma brucei brucei; assay: Antitrypanosomal activity against Trypanosoma brucei brucei TC221 after 72 hrs by alamar blue assay; format: functional; conditions: TC221, 72 h
Procedure, shortened: (§1)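 T. b. brucei TC221 bloodstream-form proliferation measured by alamarBlue (resazurin reduced to resorufin by living cells); 48 h and 72 h read-outs. IC50 derived per Räz et al. method; each compound tested in duplicate, mean of two values.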

[2] = test system: Trypanosoma brucei brucei; assay: Antitrypanosomal activity against Trypanosoma brucei brucei TC221 after 48 hrs by alamar blue assay; format: functional; conditions: TC221, 48 h; procedure, shortened: as §1
J774.1 = assay: Cytotoxicity against mouse J774.1 cells after 24 hrs by alamar blue assay; format: cell-based; conditions: J774.1, 24 h
[3] = Selectivity index, ratio of IC50 for mouse J774.1 cells to IC50 for Trypanosoma brucei brucei TC221 measured after 48 hrs; format: toxicity; conditions: J774.1 cells (versus Trypanosoma brucei brucei TC221), read-out: Ratio IC50
Procedure, shortened: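 Selectivity index computed as IC50 (J774.1 macrophages, alamarBlue) divided by IC50 (T. b. brucei TC221, alamarBlue); duplicate determinations, means used.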

[4] = Stability of the compound; format: physicochemical
Leishmania infantum = assay: Antileishmanial activity against Leishmania infantum; format: functional
[5] = Inhibition of trypanothione reductase
[6] = molecular target: Rhodesain (Trypanosoma brucei rhodesiense) (UniProt Q95PM0); assay: Inhibition of Trypanosoma brucei rhodesiense rhodesain at 20 uM using Cbz-Phe-Arg-AMC as substrate measured for 5 mins by spectrofluorometric analysis relative to control
Chain of Rhodesain (Trypanosoma brucei rhodesiense) (Q95PM0 1-450): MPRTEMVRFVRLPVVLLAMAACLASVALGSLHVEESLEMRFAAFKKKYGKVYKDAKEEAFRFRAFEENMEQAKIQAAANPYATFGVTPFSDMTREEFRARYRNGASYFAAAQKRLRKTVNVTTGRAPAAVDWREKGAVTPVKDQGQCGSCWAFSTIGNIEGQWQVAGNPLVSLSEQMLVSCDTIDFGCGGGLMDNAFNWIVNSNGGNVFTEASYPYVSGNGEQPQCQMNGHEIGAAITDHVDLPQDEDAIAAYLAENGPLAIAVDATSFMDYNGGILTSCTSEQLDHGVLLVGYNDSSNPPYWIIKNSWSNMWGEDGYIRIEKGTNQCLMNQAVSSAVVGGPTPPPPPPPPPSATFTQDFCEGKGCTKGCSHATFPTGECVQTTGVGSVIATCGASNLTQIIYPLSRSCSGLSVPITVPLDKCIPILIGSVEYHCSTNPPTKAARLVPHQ
Procedure, shortened: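 Rhodesain in 50 mM sodium acetate pH 5.5 with 5 mM DTT, 5 mM EDTA, 200 mM NaCl; inhibitor 20 µM, substrate Cbz-Phe-Arg-AMC; AMC fluorescence (ex 380/em 460 nm) followed 5 min; activity from slopes of fluorescence vs time versus DMSO control; run in duplicate.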

Rhodesain = Rhodesain (Trypanosoma brucei rhodesiense, UniProt Q95PM0); assay: Inhibition of Trypanosoma brucei rhodesiense rhodesain using Cbz-Phe-Arg-AMC as substrate measured for 10 mins by spectrofluorometric analysis
Chain of Rhodesain (Q95PM0 whole entry): as the sequence (Q95PM0 1-450) above

[7] = molecular target: Rhodesain (Trypanosoma brucei rhodesiense) (UniProt Q95PM0); assay: Inhibition of Trypanosoma brucei rhodesiense rhodesain using Cbz-Phe-Arg-AMC as substrate by spectrofluorometric analysis
[8] = Aqueous solubility of the compound; format: physicochemical; conditions: buffer
[9] = molecular target: Trypanothione reductase (Trypanosoma cruzi) (UniProt P28593); assay: Inhibition of Trypanosoma cruzi trypanothione reductase at 5 uM using 100 uM trypanothione disulfide as substrate by spectrophotometric method relative to control
Chain of Trypanothione reductase (Trypanosoma cruzi) (P28593 whole entry, looked up): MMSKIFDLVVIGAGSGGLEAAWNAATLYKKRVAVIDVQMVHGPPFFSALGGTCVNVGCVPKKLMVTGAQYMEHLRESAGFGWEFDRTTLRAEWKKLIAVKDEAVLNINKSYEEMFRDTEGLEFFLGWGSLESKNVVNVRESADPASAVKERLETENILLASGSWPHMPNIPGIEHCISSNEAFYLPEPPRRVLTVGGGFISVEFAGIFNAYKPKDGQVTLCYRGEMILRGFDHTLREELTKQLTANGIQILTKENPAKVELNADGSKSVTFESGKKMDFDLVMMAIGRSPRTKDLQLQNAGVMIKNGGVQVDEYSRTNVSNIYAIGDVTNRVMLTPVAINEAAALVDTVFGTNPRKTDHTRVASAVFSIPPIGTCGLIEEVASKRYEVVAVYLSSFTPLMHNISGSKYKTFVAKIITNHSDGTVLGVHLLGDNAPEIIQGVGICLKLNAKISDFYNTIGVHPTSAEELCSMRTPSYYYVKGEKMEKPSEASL
Procedure, shortened: (§2)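 TcTryR (about 2 nM) in 40 mM HEPES, 1 mM EDTA, pH 7.5, 100 µM NADPH; inhibitor at fixed 2 or 5 µM (screening range 1–5 µM) from DMSO stock; TS2 fixed at 40 or 100 µM; absorbance decrease monitored; percent inhibition versus DMSO control.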

[10] = molecular target: Trypanothione reductase (Trypanosoma cruzi) (UniProt P28593); assay: Inhibition of Trypanosoma cruzi trypanothione reductase at 5 uM using 40 uM trypanothione disulfide as substrate by spectrophotometric method relative to control; procedure, shortened: as §2
[11] = molecular target: Trypanothione reductase (Trypanosoma cruzi) (UniProt P28593); assay: Inhibition of Trypanosoma cruzi trypanothione reductase at 2 uM using 100 uM trypanothione disulfide as substrate by spectrophotometric method relative to control; procedure, shortened: as §2
[12] = molecular target: Trypanothione reductase (Trypanosoma cruzi) (UniProt P28593); assay: Inhibition of Trypanosoma cruzi trypanothione reductase at 2 uM using 40 uM trypanothione disulfide as substrate by spectrophotometric method relative to control; procedure, shortened: as §2
[13] = Ratio of IC50 for Trypanosoma brucei rhodesiense rhodesain to IC50 for Trypanosoma brucei brucei TC221

| SMILES | IC50 [1] [µM] | IC50 [2] [µM] | IC50 (J774.1) [µM] | selectivity ratio at 48 h [3] | Activity (Leishmania infantum) | inhibition [5] | also measured |
| --- | --- | --- | --- | --- | --- | --- | --- |
| C1=Cc2c(nc3ccccc3c2NCCCCCCNc2c3c(nc4ccccc24)CCC=C3)CC1 | 0.7 | 0.51 | 1.8 | 3.5 | Active | Active | Stability [4]: Stable |
| CC1CCc2nc3cc(Cl)ccc3c(N)c2C1 (stereo not drawn) | 13.4 | 6 | 41.2 | 6.9 |  |  |  |
| CCC1CCc2nc3ccc(Cl)cc3c(N)c2C1 (stereo not drawn) | 3.7 | 2.7 | 8.3 | 3.1 |  |  |  |
| CC1CCc2nc3ccccc3c(NCCCCCCCCCNc3c4c(nc5ccccc35)CCC(C)C4)c2C1 (stereo not drawn) | 0.21 | 0.16 | 1.8 | 11.3 | Active | Active | inhibition [6]: 68%; IC50 (Rhodesain): 26.6 µM; inhibition [7]: Dose-dependent effect |
| CC1CCc2c(nc3ccccc3c2N)C1 (stereo not drawn) | 17.6 | 14.5 | 45 | 3.1 |  |  |  |
| Nc1c2c(nc3ccccc13)CCCC2=O | 18 | 14.6 | > 100 | > 6.8 |  |  |  |
| COc1ccc2nc3c(c(NCCCCCCCCCNc4c5c(nc6ccc(OC)cc46)CCCC5)c2c1)CCCC3 | 0.14 | 0.12 |  | 10.6 | Active | Active | inhibition [6]: 82%; IC50 (Rhodesain): 18.1 µM; inhibition [7]: Dose-dependent effect |
| O=C1CCCc2nc3ccccc3c(NCCCCCCCCCCNc3c4c(nc5ccccc35)CCCC4=O)c21 |  |  |  |  |  |  | solubility [8]: Insoluble |
| O=C1CCCc2nc3ccccc3c(NCCCCCCCNc3c4c(nc5ccccc35)CCCC4=O)c21 |  |  |  |  |  |  | solubility [8]: Insoluble |
| c1ccc2c(NCCCCCCNc3c4c(nc5ccccc35)CCCC4)c3c(nc2c1)CCCC3 | 0.33 | 0.26 | 3 |  | Active |  | inhibition [6]: 25%; inhibition [9]: 45.2 to 47.9%; inhibition [10]: 56.6 to 57.5%; inhibition [11]: 15.1%; inhibition [12]: 27.5 to 29.2% |
| c1ccc2c(NCCCCCNc3c4c(nc5ccccc35)CCCC4)c3c(nc2c1)CCCC3 | 6.4 | 5.2 |  |  | Active |  | inhibition [6]: 9% |
| C1=Cc2c(nc3ccccc3c2NCCCCCCCCNc2c3c(nc4ccccc24)CCC=C3)CC1 | 0.25 | 0.08 | 1.7 | 21.3 | Active | Active | Stability [4]: Stable |
| CCOC1CCc2nc3cc(Cl)ccc3c(NCCCCCCCCCNc3c4c(nc5cc(Cl)ccc35)CCC(OCC)C4)c2C1 (stereo not drawn) | 0.71 | 0.63 | 1.7 | 2.8 | Active | Active | inhibition [6]: 89%; IC50 (Rhodesain): 13.3 µM; inhibition [7]: Dose-dependent effect |
| CC1CCc2nc3ccc([N+](=O)[O-])cc3c(N)c2C1 (stereo not drawn) | 4.8 | 3.2 | 46.4 | 14.5 |  |  |  |
| C1=Cc2c(nc3ccccc3c2NCCCCCCCCCNc2c3c(nc4ccccc24)CCC=C3)CC1 | 0.25 | 0.09 | 1.6 | 16.7 | Active | Active | Stability [4]: Stable |
| Nc1c2c(nc3cc(Cl)ccc13)CCCC2 | 17.1 | 12.6 | 41 | 3.3 |  |  |  |
| CC1CCc2nc3ccc(Cl)cc3c(N)c2C1 (stereo not drawn) | 10.3 | 3.9 | 43.8 | 11.2 |  |  |  |
| CCCC1CCc2nc3ccccc3c(N)c2C1 (stereo not drawn) | 3.5 | 2.6 |  | 16.5 |  |  |  |
| CCCCOC1CCc2nc3cc(Cl)ccc3c(NCCCCCCCCCNc3c4c(nc5cc(Cl)ccc35)CCC(OCCCC)C4)c2C1 (stereo not drawn) | 0.42 | 0.43 | 8.6 | 20 | Active | Active | inhibition [6]: 26% |

| SMILES | IC50 [1] [µM] | IC50 [2] [µM] | IC50 (J774.1) [µM] | selectivity ratio at 48 h [3] | Activity (Leishmania infantum) | inhibition [5] | also measured |
| --- | --- | --- | --- | --- | --- | --- | --- |
| CCCC1CCc2nc3cc(Cl)ccc3c(N)c2C1 (stereo not drawn) | 3.4 | 2.6 | 8.4 | 3.2 |  |  |  |
| C1=Cc2c(nc3ccccc3c2NCCCCCCCCCCNc2c3c(nc4ccccc24)CCC=C3)CC1 | 0.88 | 0.29 | 9.7 | 33.4 | Active | Active | Stability [4]: Stable |
| CCC1CCc2nc3ccccc3c(N)c2C1 (stereo not drawn) | 17.2 | 12.3 | 43.6 | 3.5 |  |  |  |
| N=C(N)c1ccc(OCCCCCOc2ccc(C(=N)N)cc2)cc1 [PENTAMIDINE] |  | 0.0053 | 38.6 | 7280 |  |  |  |
| c1ccc2c(NCCCCCCCCCCNc3c4c(nc5ccccc35)CCCC4)c3c(nc2c1)CCCC3 | 0.15 | 0.12 |  | 15 | Active | Active |  |
| Nc1c2c(nc3ccccc13)CCCC2 [TACRINE] | 18.4 | 14.6 |  | > 6.8 |  |  |  |
| CCCC1CCc2nc3ccc(Cl)cc3c(N)c2C1 (stereo not drawn) | 3.4 | 2.7 |  | 3.1 |  |  |  |
| O=C1CCCc2nc3ccccc3c(NCCCCCCCCNc3c4c(nc5ccccc35)CCCC4=O)c21 |  |  |  |  |  |  | solubility [8]: Insoluble |
| CC1CCc2c(nc3ccc([N+](=O)[O-])cc3c2NCCCCCCNc2c3c(nc4ccc([N+](=O)[O-])cc24)CC(C)CC3)C1 (stereo not drawn) | 0.68 | 0.62 |  | 38.5 | Active | Active | inhibition [6]: 82%; IC50 (Rhodesain): 5.8 µM; inhibition [7]: Dose-dependent effect; Ratio IC50 [13]: 10 |
| Nc1c2c(nc3ccc([N+](=O)[O-])cc13)CCCC2 | 15.1 | 8.6 |  | 5.2 |  |  |  |
| Nc1c2c(nc3ccc(Cl)cc13)CCCC2 | 16.5 | 12 |  | 3.6 |  |  |  |
| CCC1CCc2nc3cc(Cl)ccc3c(N)c2C1 (stereo not drawn) | 3.5 | 2.8 | 24.4 | 8.7 |  |  |  |
| CC1CCc2c(nc3ccc([N+](=O)[O-])cc3c2N)C1 (stereo not drawn) | 3.7 | 6.1 | 43.3 | 7.1 |  |  |  |
| O=C1CCCc2nc3ccccc3c(NCCCCCCCCCNc3c4c(nc5ccccc35)CCCC4=O)c21 |  |  |  |  |  |  | solubility [8]: Insoluble |
| CC1(C)CCc2c(nc3cc(Cl)ccc3c2NCCCCCCNc2c3c(nc4cc(Cl)ccc24)CC(C)(C)CC3)C1 | 0.72 | 0.64 | 1.7 | 2.7 | Active | Active | inhibition [6]: 64%; IC50 (Rhodesain): 26.6 µM; inhibition [7]: Dose-dependent effect |
| Clc1ccc2c(NCCCCCCNc3c4c(nc5cc(Cl)ccc35)CCCC4)c3c(nc2c1)CCCC3 | 0.71 | 0.64 | 2.8 | 4.4 | Active | Active | inhibition [6]: 61%; IC50 (Rhodesain): 7.4 µM; inhibition [7]: Dose-dependent effect; Ratio IC50 [13]: 10 |
| O=C1CCCc2nc3ccccc3c(NCCCCCCNc3c4c(nc5ccccc35)CCCC4=O)c21 |  |  |  |  |  |  | solubility [8]: Insoluble |
| CC1CCc2nc3ccccc3c(N)c2C1 (stereo not drawn) | 18.1 | 15.8 | 44.9 | 2.8 |  |  |  |

— ChEMBL document CHEMBL4052757, “Bistacrines as potential antitrypanosomal agents” (Bioorg Med Chem, 2017)
